LEDGF integ inh: blocks HIV-1 LEDGF/p75-dependent DNA integration | TR-FRET IN-LEDGF/p75 DNA integration, Eu/Cy5 | 370,000 tested, 0.64% active | inhibition, % at 3.7 µM;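 active means inhibition above the screen-wide mean plus 3 SD, cut at about 13% in these data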;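 further: signal is the Cy5 over europium emission ratio at 671 and 618 nm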
MBD2 inh: blocks human MBD2 binding to methylated DNA; TR-FRET, MBD2 binding to methylated oligonucleotide; inhibition, % at 4.4 µM; 370,000 tested, 0.31% active; AID 686964; in the data active means inhibition above about 13%
UHRF1 MBD2 ctr: UHRF1 methyl-DNA binding inhibition; UHRF1 binding to methylated oligo, TR-FRET; inhibition, % at 4.4 µM; AID 687016; Q96T88; 370,000 tested, 0.75% active; in the data active means inhibition above about 21%;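 further: UHRF1 SRA domain binding a hemimethylated CpG hairpin DNA probe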
Target sequence (Q96T88 whole entry, looked up, the tested form may be a part): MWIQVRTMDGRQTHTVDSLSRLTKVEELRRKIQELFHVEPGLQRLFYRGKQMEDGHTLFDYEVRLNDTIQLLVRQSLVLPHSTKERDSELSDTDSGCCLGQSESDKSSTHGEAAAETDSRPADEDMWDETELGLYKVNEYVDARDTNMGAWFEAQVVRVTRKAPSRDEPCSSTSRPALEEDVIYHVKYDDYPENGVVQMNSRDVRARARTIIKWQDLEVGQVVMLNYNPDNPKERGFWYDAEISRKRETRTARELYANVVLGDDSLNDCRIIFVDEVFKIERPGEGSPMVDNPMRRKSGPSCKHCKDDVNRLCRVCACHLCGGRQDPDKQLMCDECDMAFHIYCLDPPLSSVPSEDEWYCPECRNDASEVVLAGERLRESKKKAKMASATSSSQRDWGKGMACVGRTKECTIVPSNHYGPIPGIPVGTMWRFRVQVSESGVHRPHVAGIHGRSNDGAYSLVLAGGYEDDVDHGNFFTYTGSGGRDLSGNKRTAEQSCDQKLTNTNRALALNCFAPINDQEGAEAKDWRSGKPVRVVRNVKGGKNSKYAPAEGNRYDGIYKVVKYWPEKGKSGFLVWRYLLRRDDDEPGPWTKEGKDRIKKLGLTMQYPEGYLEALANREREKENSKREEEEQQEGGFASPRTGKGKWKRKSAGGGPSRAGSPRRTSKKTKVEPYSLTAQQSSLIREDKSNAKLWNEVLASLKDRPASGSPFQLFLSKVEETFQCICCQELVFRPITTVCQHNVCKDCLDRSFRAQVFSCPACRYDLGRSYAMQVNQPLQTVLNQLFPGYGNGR
ATG4B inh: blocks human ATG4B protease cleavage of LC3 substrate | Q9Y4P1 | ATG4B cleavage of LC3-PLA2, NBD-HPC fluorescence, 1 h | inhibition, % at 8.33 µM | 340,000 tested, 0.51% active | AID 504462; in the data active means inhibition above about 40%
CSN inh: inhibitors of human CSN-mediated cullin deneddylation | inhibition, % at 12.5 µM | 360,000 tested, 0.38% active | Purified CSN, SCF-Nedd8-OG deneddylation, fluorescence polarization | Q92905;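 active means pattern-corrected inhibition above about 35%, with an unprinted fluorescence ratio check between 0.5 and 1.5, limit read from the data, passing the limit was not always enough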
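Assay system: Purified human Csn5 enzyme expressed in HEK293T cells | Amount: Enzyme 0.24 nM | Measured by: Fluorescence polarization readout | Medium: Tris/NaCl/DTT buffer, pH 7.5 | Compound dosing: One concentration, 12.5 µM, 0.25% DMSO | Times: 90 min incubation of compound, enzyme and substrate at room temperature | Control set: no-enzyme wells high, enzyme-with-substrate wells low | Read-out: % inhibition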
rCAG RNA binder: binds r(CAG) RNA repeats; r(CAG) RNA repeat, TO-PRO-1 dye displacement fluorescence; inhibition, % at 3 µM; 370,000 tested, 1.3% active; AID 651821;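 active means inhibition above the plate cutoff, the mean of all test compounds on that plate plus 3 SD, cut at about 35% in these data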;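 further: higher means more dye released from RNA so lower well fluorescence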
Hits are given with their value. Hits are enriched below; roughly 3.1% of the tested compounds scored in any of these assays.

For COc1cccc(CNc2cccc3cccnc23)c1O the results were LEDGF integ inh inactive, MBD2 inh inactive, UHRF1 MBD2 ctr inactive, ATG4B inh inactive, CSN inh inactive and rCAG RNA binder inactive.
`O=c1c2[nH]c3ccccc3c2ncn1CCC1=CCCCC1` gave LEDGF integ inh inactive, MBD2 inh inactive, UHRF1 MBD2 ctr inactive, ATG4B inh inactive, CSN inh inactive and rCAG RNA binder inactive.
`Cc1nn(C)c(C)c1C1C(C#N)=C(N)OC2=C1C(=O)CCC2` (stereo unspecified) gave LEDGF integ inh inactive, MBD2 inh inactive, UHRF1 MBD2 ctr 21.4, ATG4B inh inactive, CSN inh inactive and rCAG RNA binder inactive.
For O=C(O)Cn1c(O)c(C2=c3ccccc3=NC2=O)sc1=O the results were LEDGF integ inh inactive, MBD2 inh inactive, UHRF1 MBD2 ctr inactive, ATG4B inh inactive, CSN inh inactive and rCAG RNA binder inactive.
Screening Cn1c(/C=C/c2ccc(Cl)cc2)c([N+](=O)[O-])c(=O)n(C)c1=O returned LEDGF integ inh inactive, MBD2 inh inactive, UHRF1 MBD2 ctr 21, ATG4B inh inactive, CSN inh inactive and rCAG RNA binder inactive.
`S=C(Nc1ccccc1Cl)NC1CCN(Cc2ccccc2)CC1` gave LEDGF integ inh inactive, MBD2 inh inactive, UHRF1 MBD2 ctr inactive, ATG4B inh inactive, CSN inh inactive and rCAG RNA binder inactive.
`O=C(c1cnc(Cc2c[nH]c3ccccc23)c(I)c1)N1CCN(Cc2ccccc2)CC1` gave LEDGF integ inh inactive, MBD2 inh inactive, UHRF1 MBD2 ctr inactive, CSN inh 42.2 and rCAG RNA binder inactive.
For CCOc1ccc2nc(N3C(=O)C(O)=C(C(=O)c4ccco4)C3c3ccco3)sc2c1 (stereo unspecified) the results were LEDGF integ inh 18, MBD2 inh inactive, UHRF1 MBD2 ctr inactive, ATG4B inh inactive, CSN inh inactive and rCAG RNA binder inactive.
CCCC(=O)N(c1ccc(C(=O)O)cc1)c1nc(-c2ccccc2)c(C)s1 was read as LEDGF integ inh inactive, MBD2 inh inactive, UHRF1 MBD2 ctr 41, ATG4B inh inactive, CSN inh inactive and rCAG RNA binder inactive.
Screening Cc1cc(=O)oc2cc(NC(=O)COc3cccc(C(F)(F)F)c3)ccc12 returned LEDGF integ inh inactive, MBD2 inh inactive, UHRF1 MBD2 ctr 56, ATG4B inh inactive, CSN inh inactive and rCAG RNA binder inactive.
COC(=O)[C@]12CCCCC=C1N(Cc1ccccc1)C(=O)[C@H](CC(=O)NCCCN1CCCC1=O)C2 was read as LEDGF integ inh inactive, MBD2 inh inactive, UHRF1 MBD2 ctr inactive, CSN inh inactive and rCAG RNA binder inactive.
For O=C(Nc1ccc2cn[nH]c2c1)c1ccccc1F the results were LEDGF integ inh inactive, MBD2 inh inactive, UHRF1 MBD2 ctr inactive, ATG4B inh inactive, CSN inh inactive and rCAG RNA binder inactive.
Screening CCCNC(=O)C1(C)CCN1C(=O)c1ccccc1CCc1ccccc1 (stereo unspecified) returned LEDGF integ inh inactive, MBD2 inh inactive, UHRF1 MBD2 ctr inactive, CSN inh inactive and rCAG RNA binder inactive.
`CC(Sc1ncc(C#N)c(N)n1)C(=O)Nc1ccccc1` (stereo unspecified) gave LEDGF integ inh inactive, MBD2 inh inactive, UHRF1 MBD2 ctr inactive, ATG4B inh inactive, CSN inh 54 and rCAG RNA binder inactive.
Screening N=C(N)SCc1ccc(O)c([N+](=O)[O-])c1 returned LEDGF integ inh inactive, MBD2 inh inactive, UHRF1 MBD2 ctr 38.0, ATG4B inh inactive, CSN inh inactive and rCAG RNA binder inactive.
Cc1cc(C)cc(NC(=O)COC(=O)CC2CCCC2)c1 was read as LEDGF integ inh inactive, MBD2 inh inactive, UHRF1 MBD2 ctr 32, ATG4B inh inactive, CSN inh inactive and rCAG RNA binder inactive.
Cc1nn(C)c(Cl)c1NC(=O)OCc1ccc(Cl)cc1Cl was read as LEDGF integ inh inactive, MBD2 inh inactive, UHRF1 MBD2 ctr 53, ATG4B inh inactive, CSN inh inactive and rCAG RNA binder inactive.
For CC(C)OCCCn1c(=NC(=O)c2cccs2)c(C#N)cc2c(=O)n3ccccc3nc21 the results were LEDGF integ inh inactive, MBD2 inh inactive, UHRF1 MBD2 ctr 30, ATG4B inh inactive, CSN inh inactive and rCAG RNA binder inactive.
For CN[C@H]1C[C@H]2c3cc(-c4ccc5c(c4)OCO5)ccc3CCN2C[C@H]1[C@H](C)O the results were LEDGF integ inh inactive, MBD2 inh inactive, UHRF1 MBD2 ctr inactive and rCAG RNA binder inactive.
`S=c1[nH]nc(-c2ccc3ccccc3n2)o1` gave LEDGF integ inh inactive, MBD2 inh inactive, UHRF1 MBD2 ctr inactive, ATG4B inh inactive, CSN inh 112.6 and rCAG RNA binder inactive.
For O=S1(=O)c2ccc(N3CC[C@H](O)C3)cc2OCCCN1C1CC1 the results were LEDGF integ inh inactive, MBD2 inh inactive, UHRF1 MBD2 ctr inactive and rCAG RNA binder inactive.
For O=C(Nc1ccccc1F)C1CCN(C(=O)NCc2ccccc2)CC1 the results were LEDGF integ inh inactive, MBD2 inh inactive, UHRF1 MBD2 ctr 24, ATG4B inh inactive, CSN inh inactive and rCAG RNA binder inactive.
`C[C@H]1[C@@H](OC(=O)NCCc2ccccc2)CC[C@@]23CCCN2C(=O)CCC[C@@H]13` gave LEDGF integ inh inactive, MBD2 inh inactive and UHRF1 MBD2 ctr inactive.
Screening CC(=O)Nc1ccc(NC(=O)CSc2cn(CC(=O)N3CCOCC3)c3ccccc23)cc1 returned LEDGF integ inh inactive, MBD2 inh inactive, UHRF1 MBD2 ctr inactive, ATG4B inh inactive, CSN inh inactive and rCAG RNA binder inactive.
Cc1ccc2nc(-c3ccc(Cl)cc3)c(CC3CCCCC3)n2c1 was read as LEDGF integ inh inactive, MBD2 inh inactive, UHRF1 MBD2 ctr 21.3, CSN inh inactive and rCAG RNA binder inactive.
Screening CC(NC(=O)c1ccc(S(=O)(=O)N(C)C)cc1)c1ccccc1 (stereo unspecified) returned LEDGF integ inh inactive, MBD2 inh inactive, UHRF1 MBD2 ctr 21, ATG4B inh inactive, CSN inh inactive and rCAG RNA binder inactive.
For O=C(O)c1ccc(COc2ccc3ccccc3c2/C=C2/NC(=O)N(Cc3ccc(F)cc3)C2=O)cc1 the results were LEDGF integ inh inactive, MBD2 inh inactive, UHRF1 MBD2 ctr inactive, ATG4B inh inactive, CSN inh inactive and rCAG RNA binder inactive.
O=C(O)c1cc(-c2ccccc2)n(-c2ccccc2)n1 was read as LEDGF integ inh inactive, MBD2 inh inactive, UHRF1 MBD2 ctr inactive, ATG4B inh inactive, CSN inh inactive and rCAG RNA binder inactive.
`CCCC1CCC2(CCCN2CCOC(=O)Nc2cccc(Cl)c2)CC1` (stereo unspecified) gave LEDGF integ inh inactive, MBD2 inh inactive and UHRF1 MBD2 ctr inactive.
